# Active and inactive are the calls of the source. No cut-off for these calls is given here.
# What was measured:
# [1] = target: T1, Oxysterols receptor LXR-alpha (Homo sapiens) (UniProt Q13133); assay: Agonist activity at recombinant human LXRalpha LBD (164 to 447 residues) expressed in African green monkey COS-1 cells at 25 to 50 uM incubated for 18 hrs by luciferase reporter gene assay; format: cell-based; details: dose 25-50 µM
# T1 sequence (whole entry): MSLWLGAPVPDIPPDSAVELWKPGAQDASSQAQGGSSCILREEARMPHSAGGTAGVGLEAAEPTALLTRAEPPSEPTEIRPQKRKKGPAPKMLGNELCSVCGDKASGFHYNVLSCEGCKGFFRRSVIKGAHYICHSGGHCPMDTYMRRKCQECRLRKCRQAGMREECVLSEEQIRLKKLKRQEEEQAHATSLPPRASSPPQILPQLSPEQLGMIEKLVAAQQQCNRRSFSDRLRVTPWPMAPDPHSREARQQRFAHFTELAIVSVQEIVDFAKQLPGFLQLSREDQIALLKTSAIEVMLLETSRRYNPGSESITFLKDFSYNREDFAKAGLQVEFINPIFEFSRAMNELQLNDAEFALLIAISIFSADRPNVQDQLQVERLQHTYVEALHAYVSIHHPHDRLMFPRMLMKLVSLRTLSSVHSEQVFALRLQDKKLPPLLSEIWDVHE
# How it was run: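 Transient Gal4 one-hybrid assay in COS-1 cells (7×10^4 per well), transfected 24 h after seeding. Plasmids were Gal4-DBD fused to the human nuclear receptor LBD, a 5×UAS-SV40 luciferase reporter and pRL-CMV Renilla control. Ligand in DMSO (final 0.1%) was added 5 h post-transfection. Dual-luciferase activity was read after 18 h, expressed as RLU, from three biological replicates in quadruplicate.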
# COS-1 = assay: Agonist activity at recombinant full length human PPARalpha/gamma/RXRalpha expressed in African green monkey COS-1 cells assessed as induction of CPT1A driven luciferase reporter activity at 25 uM incubated for 18 hrs by dual luciferase reporter gene assay; format: cell-based; details: filed as agonist
# How it was run: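 COS-1 cells were kept in DMEM/10% FBS at 37 °C, 5% CO2, and seeded at 7×10^4 per well. After 24 h they were lipofected with full-length PPAR and RXR expression plasmids, a PLIN1- or CPT1A-driven luciferase reporter and pRL-CMV Renilla control. Compound in DMSO (final 0.1%) was added 5 h later. After 18 h, cells were lysed for Dual-Luciferase readout. Three biological replicates were run in quadruplicate.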
# [2] = target: T2, Peroxisome proliferator-activated receptor alpha (Homo sapiens) (UniProt Q07869); assay: Agonist activity at human PPARalpha in 8 day differentiated human SGBS cells assessed as increase in FABP4 gene expression at 25 uM incubated for 24 hrs by SYBR-green based qPCR analysis; format: cell-based
# T2 sequence (whole entry): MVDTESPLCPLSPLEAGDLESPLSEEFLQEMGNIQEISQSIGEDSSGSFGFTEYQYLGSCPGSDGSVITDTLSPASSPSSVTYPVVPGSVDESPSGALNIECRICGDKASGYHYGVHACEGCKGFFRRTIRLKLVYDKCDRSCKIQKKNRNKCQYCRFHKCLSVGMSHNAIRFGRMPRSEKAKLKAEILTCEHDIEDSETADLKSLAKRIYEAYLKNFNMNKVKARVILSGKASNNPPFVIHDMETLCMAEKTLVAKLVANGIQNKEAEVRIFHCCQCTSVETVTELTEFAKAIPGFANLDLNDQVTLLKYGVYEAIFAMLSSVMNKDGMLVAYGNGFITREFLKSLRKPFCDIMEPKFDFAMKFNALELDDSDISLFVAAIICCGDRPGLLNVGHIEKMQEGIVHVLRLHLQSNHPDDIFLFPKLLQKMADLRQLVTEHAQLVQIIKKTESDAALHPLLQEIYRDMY
# How it was run: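 SGBS preadipocytes were seeded at passage P6-P8 and grown to confluence. They were differentiated for 4 days in Quickdiff (3FC plus dexamethasone, IBMX and rosiglitazone), then kept in 3FC with medium renewed every fourth day. On day 8, cells were stimulated for 24 h in 3FC with compound:BSA or rosiglitazone. SYBR-green qPCR used gene-specific primers. Data are mean ± SEM of three biological replicates in duplicate.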
# SGBS [3] = assay: Induction of adipogenesis in 8 day differentiated human SGBS cells assessed as increase in FABP4 mRNA expression at 25 uM measured upto 12 days by qRT-PCR analysis; format: functional, cell-based; details: time day <=12
# How it was run: (§1)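 SGBS cells were grown to confluence (day 0). Quickdiff medium was supplemented with compound or rosiglitazone for 4 days, followed by 3FC medium. DMSO or DMSO:BSA served as control. RNA was harvested on days 0, 4, 8 and 12, and expression was measured by SYBR-green qPCR. Data are mean ± SEM of at least three biological replicates in duplicate.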
# SGBS [4] = assay: Induction of adipogenesis in 8 day differentiated human SGBS cells assessed as increase in ADIPOQ mRNA expression at 25 uM measured over 12 days by qRT-PCR analysis; format: functional, cell-based; details: time 12.0 day; how it was run: as §1
# [5] = target: T3, Peroxisome proliferator-activated receptor gamma (Homo sapiens) (UniProt P37231); assay: Agonist activity at human PPARgamma in 8 day differentiated human SGBS cells assessed as decrease in IL-1 beta gene expression at 25 uM incubated for 24 hrs by SYBR-green based qPCR analysis; format: cell-based; details: filed as agonist
# T3 sequence (whole entry): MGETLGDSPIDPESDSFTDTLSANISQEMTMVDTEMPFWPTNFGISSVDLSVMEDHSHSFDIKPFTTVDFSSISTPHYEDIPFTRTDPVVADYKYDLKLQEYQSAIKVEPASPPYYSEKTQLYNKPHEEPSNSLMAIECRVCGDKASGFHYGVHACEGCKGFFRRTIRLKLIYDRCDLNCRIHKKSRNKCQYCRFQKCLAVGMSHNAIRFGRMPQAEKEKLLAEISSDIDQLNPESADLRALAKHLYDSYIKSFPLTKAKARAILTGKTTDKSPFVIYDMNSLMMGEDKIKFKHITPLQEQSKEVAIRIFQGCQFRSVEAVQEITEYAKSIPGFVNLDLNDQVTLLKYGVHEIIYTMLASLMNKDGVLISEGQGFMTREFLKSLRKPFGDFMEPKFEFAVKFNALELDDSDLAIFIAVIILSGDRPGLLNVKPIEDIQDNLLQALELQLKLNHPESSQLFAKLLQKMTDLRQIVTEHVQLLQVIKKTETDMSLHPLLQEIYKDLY
# [6] = target: T3, Peroxisome proliferator-activated receptor gamma (Homo sapiens); assay: Agonist activity at human PPARgamma in 8 day differentiated human SGBS cells assessed as decrease in […] gene expression at 25 uM incubated for 24 hrs by SYBR-green based qPCR analysis; format: cell-based; details: filed as agonist
# [7] = target: T3, Peroxisome proliferator-activated receptor gamma (Homo sapiens); assay: Agonist activity at human PPARgamma in 8 day differentiated human SGBS cells assessed as increase in SLC2A4 gene expression at 25 uM incubated for 24 hrs by SYBR-green based qPCR analysis; format: cell-based; details: filed as agonist
# SGBS [8] = assay: Induction of adipogenesis in 8 day differentiated human SGBS cells assessed as increase in PLIN1 mRNA expression at 25 uM measured upto 12 days by qRT-PCR analysis; format: functional, cell-based; details: time day <=12; how it was run: as §1
Activity [1],Activity [2],Activity [5],Activity [6],Activity [7],Structure (SMILES),Activity (COS-1),Activity (SGBS [3]),Activity (SGBS [4]),Activity (SGBS [8])
inactive,inactive,Active,Active,Active,CCCCC/C=C/C(=O)CCCCCCCC(=O)O,Active,Active,Active,Active
inactive,inactive,Active,Active,Active,CCCCCCCC(=O)/C=C/CCCCCC(=O)O,Active,Active,Active,Active
